Columns and labels:
[1] = test system: T. cruzi Tulahuen CL2 β-galactosidase strain; assay: In vitro activity against T. cruzi intracellular amastigotes in MRC-5SV2 cells; format: cell-based; settings: Trypanosoma cruzi, MRC-5 SV2, 168 h, read-out: T. cruzi EC50
Outline: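 Nifurtimox-sensitive Tulahuen CL2 β-galactosidase parasites infected MRC-5SV2 fibroblasts in MEM with 200 mM L-glutamine, 16.5 mM NaHCO3 and 5% inactivated FCS, at 37 °C and 5% CO2. Wells held 4×10^3 cells and 4×10^4 parasites. Test compound was given as ten 4-fold dilutions (top 64 μM, <1% DMSO) for 7 days. CPRG was then added for 4 h at 37 °C and absorbance read at 540 nm. IC50 from % reduction versus untreated-infected controls; mean ± SEM, 2–4 experiments. Benznidazole reference.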

PMM cytotoxicity = format: cell-based, mouse; settings: Swiss, mouse, PMM CC50, primary peritoneal mouse macrophages
[2] = test system: T. b. brucei (Squib 427 strain); assay: In vitro activity against T. b. brucei; format: cell-based; settings: Trypanosoma brucei, read-out: T. b. bruc. EC50
MRC-5SV2 cytotoxicity = format: cell-based, human; settings: human, MRC-5SV2 cells, MRC-5 CC50, MRC-5SV2 cells, 3 days incubation
Outline: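 MRC-5SV2 cells (3×10^4 cells/mL) in MEM with Earl's salts, L-glutamine, NaHCO3 and 5% inactivated FCS, at 37 °C and 5% CO2. Exposure to test compound (ten 4-fold dilutions, top 64 μM, <1% DMSO) lasted 3 days. Resazurin was then added for 4 h at 37 °C, with fluorescence read at ex 550/em 590 nm. CC50 from % reduction relative to untreated (100%) and medium-only (0%) controls.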

[3] = test system: T. b. rhodesiense (STIB-900 strain); assay: In vitro activity against T. b. rhodesiense; format: cell-based; settings: Trypanosoma brucei, read-out: T. b. rhod. EC50
Outline: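 STIB-900 parasites, axenic in HMI-9 with 10% FBS at 37 °C and 5% CO2, seeded at 4×10^3 parasites/well. Test compound was given as ten 4-fold dilutions (top 64 μM, <1% DMSO). Growth period […], then resazurin added and fluorescence measured after 24 h. IC50 from a sigmoid variable-slope fit versus untreated controls; mean ± SEM, 2–4 experiments. Suramin as reference.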

| Compound | EC50 [1] [µM] | CC50 at 5 days (PMM cytotoxicity) [µM] | EC50 [2] [µM] | CC50 at 3 days (MRC-5SV2 cytotoxicity) [µM] | EC50 [3] [µM] |
| --- | --- | --- | --- | --- | --- |
| C=Cc1cn([C@@H]2O[C@H](CO)[C@@H](O)[C@H]2O)c2ncnc(C)c12 [compound 12] | 6.95 ± 1.29 | > 64 | 2.73 ± 0.28 | > 64 | 2.2 ± 0.11 |
| Cc1ncnc2c1c(CCC1CC1)cn2[C@@H]1O[C@H](CO)[C@@H](O)[C@H]1O [compound 34] | > 64 | > 64 | > 64 | > 64 | > 64 |
| Cc1ncnc2c1c(C1=CCCCC1)cn2[C@@H]1O[C@H](CO)[C@@H](O)[C@H]1O [compound 18] | > 64 | > 64 | > 64 | > 64 | > 64 |
| Cc1ncnc2c1c(/C=C/c1ccccc1)cn2[C@@H]1O[C@H](CO)[C@@H](O)[C@H]1O [compound 35] | 1.94 ± 0.09 | 32 | 6.19 ± 0.57 | 26.6 ± 1.42 | 4.54 ± 0.93 |
| CCc1cn([C@@H]2O[C@H](CO)[C@@H](O)[C@H]2O)c2nc[nH]c(=O)c12 [compound 40] | > 64 | > 64 | 48.5 | > 64 | 40.3 |
| Cc1ncnc2c1c(CC(C)C)cn2[C@@H]1O[C@H](CO)[C@@H](O)[C@H]1O [compound 30] | > 64 | > 64 | > 64 | > 64 | > 64 |
| CCCCCc1cn([C@@H]2O[C@H](CO)[C@@H](O)[C@H]2O)c2ncnc(C)c12 [compound 26] | > 64 | > 64 | > 64 | > 64 | > 64 |
| CC(C)=Cc1cn([C@@H]2O[C@H](CO)[C@@H](O)[C@H]2O)c2ncnc(C)c12 [compound 29] | > 64 | > 64 | > 64 | > 64 | > 64 |
| Cc1ncnc2c1c(F)cn2[C@@H]1O[C@H](CO)[C@@H](O)[C@H]1O [compound 6] | < 0.25 | 32 | 0.41 | 0.3 | < 0.25 |
| CCc1cn([C@@H]2O[C@H](CO)[C@@H](O)[C@H]2O)c2ncnc(OC)c12 [compound 41] | > 64 | > 64 | 0.47 ± 0.01 | > 64 | 1.31 ± 0.44 |
| Cc1ncnc2c1c(CCc1ccccc1)cn2[C@@H]1O[C@H](CO)[C@@H](O)[C@H]1O [compound 36] | 40.3 | > 64 | > 64 | > 64 | 38.7 |
| CCCCCCc1cn([C@@H]2O[C@H](CO)[C@@H](O)[C@H]2O)c2ncnc(C)c12 [compound 28] | 42.1 | > 64 | > 64 | > 64 | > 64 |
| Cc1ncnc2c1c(Br)cn2[C@@H]1O[C@H](CO)[C@@H](O)[C@H]1O [compound 8] | 5.28 | 32 | > 64 | 39.6 | 3.84 |
| Cc1ncnc2c1c(C1=CCCC1)cn2[C@@H]1O[C@H](CO)[C@@H](O)[C@H]1O [compound 16] | > 64 | > 64 | > 64 | > 64 | > 64 |
| Cc1ncnc2c1c(C1CCOCC1)cn2[C@@H]1O[C@H](CO)[C@@H](O)[C@H]1O [compound 21] | 3.98 ± 0.94 | > 64 | 15.1 ± 1.02 | > 64 | 12 ± 1.75 |
| Cc1ncnc2c1c(SC(F)(F)F)cn2[C@@H]1O[C@H](CO)[C@@H](O)[C@H]1O [compound 11] | 30.9 | > 64 | > 64 |  | > 64 |
| C=C(C)c1cn([C@@H]2O[C@H](CO)[C@@H](O)[C@H]2O)c2ncnc(C)c12 [compound 14] | 5.04 | > 64 | 0.5 | 1.49 | < 0.25 |
| Cc1ncnc2c1c(C#CC1CC1)cn2[C@@H]1O[C@H](CO)[C@@H](O)[C@H]1O [compound 33] | 4.59 ± 0.89 | > 64 | 1.36 ± 0.41 | 27.5 ± 19 | 0.34 ± 0.11 |
| Cc1ncnc2c1c(C1=CCOCC1)cn2[C@@H]1O[C@H](CO)[C@@H](O)[C@H]1O [compound 20] | 2.87 ± 0.28 | > 64 | 12.3 ± 2.45 | > 64 | 9.75 ± 0.02 |
| CCCC#Cc1cn([C@@H]2O[C@H](CO)[C@@H](O)[C@H]2O)c2ncnc(C)c12 [compound 25] | 20.4 ± 0.39 | > 64 | 0.89 ± 0.21 | > 64 | 0.37 ± 0.08 |
| CCc1cn([C@@H]2O[C@H](CO)[C@@H](O)[C@H]2O)c2ncnc(CC)c12 [compound 37] | > 64 | > 64 | 2.03 | 20.2 | 2.02 |
| Cc1ncnc2c1c(C#CC(C)C)cn2[C@@H]1O[C@H](CO)[C@@H](O)[C@H]1O [compound 31] | > 64 | > 64 | 23.5 | > 64 | 16 |
| Cc1ncnc2c1c(C1CCCC1)cn2[C@@H]1O[C@H](CO)[C@@H](O)[C@H]1O [compound 17] | 48.9 | > 64 | > 64 | > 64 | 53.6 |
| CCCCC#Cc1cn([C@@H]2O[C@H](CO)[C@@H](O)[C@H]2O)c2ncnc(C)c12 [compound 27] | 2.08 | 8 | 0.52 | 7.58 | 1.19 |
| Cc1ncnc2c1c(-c1ccccc1)cn2[C@@H]1O[C@H](CO)[C@@H](O)[C@H]1O [compound 24] | 40.3 | > 64 | > 64 | > 64 | > 64 |
| Cc1ncnc2c1c(CCC(C)C)cn2[C@@H]1O[C@H](CO)[C@@H](O)[C@H]1O [compound 32] | > 64 | > 64 | > 64 | > 64 | 4 |
| Cc1cn([C@@H]2O[C@H](CO)[C@@H](O)[C@H]2O)c2ncnc(C)c12 [compound 9] | 1.54 ± 0.52 | > 64 | 0.82 ± 0.32 | > 64 | 0.45 ± 0.08 |
| Cc1ncnc2c1c(C1CCCCC1)cn2[C@@H]1O[C@H](CO)[C@@H](O)[C@H]1O [compound 19] | > 64 | > 64 | > 64 | > 64 | > 64 |
| CCc1cn([C@@H]2O[C@H](CO)[C@@H](O)[C@H]2O)c2ncncc12 [compound 38] | 5.38 | > 64 | 1.54 | > 64 | 1.73 |
| Cc1ncnc2c1c(C(C)C)cn2[C@@H]1O[C@H](CO)[C@@H](O)[C@H]1O [compound 15] | 29.1 | > 64 | 0.67 | 0.3 | 0.51 |
